Results of several laboratories.
Compare with care: the assays were run in different laboratories.
Cell line: MCF7
Observed: cell growth or viability

SMILES	assay	conditions	IC50
Cc1ccc(-c2cc(-c3c(Cl)cccc3Cl)c3c(=O)n(C)c(=O)n(C)c3n2)cc1	MTT	48 h	6.41 µM
COc1cc2ncnc(N(C)c3ccc4c(c3)/C(=C/c3ccccc3)C(=O)N4C)c2cc1OC (mixture of isomers)	MTT	–	9.38 µM
O=C(CCn1c(=O)ccc2ccccc21)N1CCOCC1	MTT	48 h	9.77 µM
Cc1nc(Nc2ccc3c(c2)/C(=C/c2ccccc2C)C(=O)N3)c2ccccc2n1	MTT	–	> 50 µM
COc1cc2c3c(n(CCCn4ccnc4)c(=O)c2cc1OC)-c1nc2c(cc1C3=O)OCO2	–	72 h	0.372 µM
O=c1nc(-c2ccc(Nc3nnc(-c4ccc(Cl)cc4)c4ccccc34)cc2)cc(-c2ccccc2)[nH]1	MTT	72 h	0.16 µM
Cc1ccc(-c2cc(-c3ccc(Cl)cc3)c3c(=O)n(C)c(=O)n(C)c3n2)cc1	MTT	48 h	7.49 µM
Cc1nc(Nc2ccc3c(c2)/C(=C/c2ccccc2)C(=O)N3C)c2ccccc2n1	MTT	–	28.8 µM
Cc1ccc(-c2cc(-c3ccc(Cl)c(F)c3)c3c(=O)n(C)c(=O)n(C)c3n2)cc1	MTT	48 h	37 µM
Cc1nc(Nc2ccc3c(c2)/C(=C/c2ccccc2)C(=O)N3Cc2ccccc2)c2ccccc2n1	MTT	–	11.6 µM
COc1ccc(-c2cc(-c3cccc(Br)c3)c3c(=O)n(C)c(=O)n(C)c3n2)cc1	MTT	48 h	13.5 µM
CC(C)CS(=O)(=O)NCc1cccc(-c2ccc3c(NC(=O)CC4CC4)n[nH]c3c2)c1	ATP luminescence	48 h	42 µM
COc1ccc(-c2cc(-c3c(OC)cccc3OC)c3c(=O)[nH]c(=O)[nH]c3n2)cc1	MTT	48 h	32.3 µM
Nc1ccccc1OC(=O)C=Cc1ccc(O)c(O)c1	MTT	–	22.3 µM
COc1ccc(-c2cc(-c3ccccc3Cl)c3c(=O)n(C)c(=O)n(C)c3n2)cc1	MTT	48 h	21.5 µM
Cc1nc(Nc2ccc3c(c2)CC(=O)N3)c2ccccc2n1	MTT	–	31.3 µM
Cc1ccccc1NC(=O)C=Cc1ccc(O)c(O)c1	MTT	–	44.5 µM
COc1cc2c3c(n(CCCNC(C)C)c(=O)c2cc1OC)-c1nc2c(cc1C3=O)OCO2	–	72 h	0.318 µM
O=C(C=Cc1ccc(O)c(O)c1)OCc1ccccc1	MTT	–	85.2 µM
Cc1nc(N(Cc2ccccc2)c2ccc3c(c2)/C(=C/c2ccccc2)C(=O)N3Cc2ccccc2)c2ccccc2n1 (mixture of isomers)	MTT	–	0.89 µM
